Sampled rows, rich in hits. Any-hit rate of the full collection: about 3.5%.
TCR CD3 inh: inhibitors of human TCR-CD3 interaction, primary screen, biochemical, fluorescence, TAMRA-labeled TCR probe; hit rate 0.37% among 360,000; inhibition, % at 9.4 µM; T-cell receptor (TCR); AID 651800, 2012; in the data active means inhibition above about 19%;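 further: recombinant mutant TCR 2C K166C tagged with TAMRA read by polarization; 0% = receptor in buffer alone and 100% = receptor with positive control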
rCAG RNA binder: binders of r(CAG) RNA repeats, primary screen, biochemical, fluorescence | r(CAG) RNA repeat, TO-PRO-1 dye displacement fluorescence | inhibition, % at 3 µM | hit rate 1.3% among 370,000;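 active means inhibition above the plate cutoff, the mean of all test compounds on that plate plus 3 SD, cut at about 35% in these data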;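 further: 0% = DMSO alone and 100% = 100 µM mitoxantrone as full dye displacement; higher means more dye released from RNA so lower well fluorescence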
SIAE primary: human SIAE inhibitors, primary screen, biochemical, fluorescence polarization, FP-Rh probe, 1536-well HTS | Sialate O-acetylesterase (Homo sapiens), Q9HAT2 | SIAE FP-Rh probe binding | inhibition, % at 9.66 µM | hit rate 0.69% among 370,000 | AID 1053197, 2014;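 active means inhibition above a cutoff: mean of compounds within the control limits plus 3 SD of those, cut at about 17% in these data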;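 further: 0% = plate median of compound wells and 100% = probe without SIAE protein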
HTRA1 inh: HTRA1 serine protease inhibitors, primary screen, biochemical, fluorescence polarization, HTS. Q92743. recombinant HTRA1, FP-rhodamine activity-based probe. inhibition, % at 5.96 µM. hit rate 0.5% among 340,000; in the data active means inhibition above about 36%;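 further: 0% = enzyme with DMSO and 100% = wells lacking enzyme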
ABHD4 inh: ABHD4 inhibitors, primary screen, biochemical, fluorescence polarization, mouse; hit rate 0.54% among 370,000; inhibition, % at 8.92 µM; purified mABHD4, FP-Rh probe fluorescence polarization; (Lyso)-N-acylphosphatidylethanolamine lipase (Mus musculus), Q8VD66;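 active means inhibition exceeding the mean over every tested compound plus 3 SD, cut at about 30% in these data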;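 further: 0% = plate median of compound wells and 100% = S159A mutant with DMSO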
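System: mouse ABHD4 enzyme, wild type / Medium: HEPES pH 7.0, NaCl, Pluronic buffer / Reagent: FP-Rh activity-based fluorescent probe / Control set: S159A mutant high control, sample median low control / Detection: fluorescence polarization with parallel and perpendicular emission, 525/598 nm / Schedule: 45 min + 60 min at 25 °C / Compound dosing: 8.92 µM, single dose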
PRMT1 inh: PRMT1 methyltransferase inhibitors, primary screen, biochemical, fluorescence polarization; Protein arginine N-methyltransferase 1 (Homo sapiens), Q99873; recombinant PRMT1, activity-based probe fluorescence polarization; inhibition, % at 2.79 µM; hit rate 1.3% among 370,000; AID 652257, 2013;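 active means inhibition above about 21% made by adding two undisclosed values, limit read from the data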
Target sequence (Q99873 whole entry, looked up): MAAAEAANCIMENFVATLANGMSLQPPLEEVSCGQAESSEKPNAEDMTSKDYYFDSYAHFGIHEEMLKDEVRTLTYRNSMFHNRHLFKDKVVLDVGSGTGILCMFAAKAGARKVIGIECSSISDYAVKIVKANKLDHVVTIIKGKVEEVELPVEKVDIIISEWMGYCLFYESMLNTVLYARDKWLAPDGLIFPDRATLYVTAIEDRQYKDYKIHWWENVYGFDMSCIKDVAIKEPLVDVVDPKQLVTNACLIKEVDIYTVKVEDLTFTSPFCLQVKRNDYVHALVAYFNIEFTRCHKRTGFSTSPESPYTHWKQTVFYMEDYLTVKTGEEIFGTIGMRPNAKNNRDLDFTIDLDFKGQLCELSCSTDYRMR
SIAE inh conf: human SIAE inhibitors, retest, confirmation, biochemical, fluorescence polarization, FP-Rh probe, triplicate; AID 1117263, 2014; inhibition, % at 9.66 µM; shares compounds with SIAE primary; SIAE FP-Rh activity-based probe; hit rate 13% among 2,300;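 active means mean inhibition of the replicates above the hit cutoff set in the primary screen, cut at about 17% in these data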;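 further: 0% = SIAE with DMSO and probe and 100% = probe without SIAE; inhibitors lower polarization as more probe stays unbound to SIAE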
Active calls of the source: *.

Cc1cc(C)c2c(n1)sc1c(O)cc(=O)[nH]c12 was read as TCR CD3 inh 1.1, rCAG RNA binder 15.3, SIAE primary -1.1, HTRA1 inh -0.3, ABHD4 inh -1.7 and PRMT1 inh 0.6.
For CCN(CC)c1ccc(/C=N/NC(=O)c2cccc(S(=O)(=O)Nc3ccccc3OC)c2)c(O)c1 the results were TCR CD3 inh 14.7, rCAG RNA binder 18.7, SIAE primary 35.3*, HTRA1 inh 36.5*, ABHD4 inh 23.0, PRMT1 inh -1.8 and SIAE inh conf 7.7.
`CCOc1ccc2nc(S(=O)(=O)NC(=O)C3(C)CCN3C(=O)c3c(C)noc3C)sc2c1` (stereo not drawn) gave TCR CD3 inh 1.1, rCAG RNA binder 9.8, SIAE primary -0.2, ABHD4 inh 1.3 and PRMT1 inh 0.7.
O=C(OCC#CCSc1nnc(-c2cccc3ccccc23)o1)c1ccc(Cl)c(C(F)(F)F)c1 was read as SIAE primary 1.3, ABHD4 inh 1.0 and PRMT1 inh -4.1.
O=C(O)c1cccc(NS(=O)(=O)c2ccc(C3CCCCC3)cc2)c1 was read as HTRA1 inh -17.7.
Screening COc1cc(NC(=O)CN2c3cccc4cccc(c34)S2(=O)=O)cc(OC)c1OC returned TCR CD3 inh 5.4, rCAG RNA binder 6.0, SIAE primary 29.3*, HTRA1 inh -2.5, ABHD4 inh 9.8, PRMT1 inh -3.5 and SIAE inh conf -4.9.
Screening COc1cc(NC(=O)[C@H]2O[C@@H](n3cnc4c(N)ncnc43)[C@H](O)[C@@H]2O)cc(OC)c1OC returned TCR CD3 inh 3.7, rCAG RNA binder 1.6, SIAE primary 61.3*, ABHD4 inh 3.6, PRMT1 inh -2.6 and SIAE inh conf 69.1*.
COc1ccc(N=Cc2sc(O)c3ccccc23)cc1 was read as TCR CD3 inh 0.2, rCAG RNA binder -7.1, SIAE primary 14.6, HTRA1 inh 15.4, ABHD4 inh 12.4 and PRMT1 inh -6.3.
`NNc1nc2c(-c3cccc(C(F)(F)F)c3)nnn2c2ccccc12` gave TCR CD3 inh 1.9, rCAG RNA binder 30.4, SIAE primary 22.5*, HTRA1 inh -22.1, ABHD4 inh 15.3, PRMT1 inh -2.7 and SIAE inh conf -9.5.
For COCCSc1nnc(NC(=O)c2ccc3c(c2)OCO3)s1 the results were TCR CD3 inh -0.5, rCAG RNA binder 2.9, SIAE primary 18.5*, HTRA1 inh 8.6, ABHD4 inh 3.9, PRMT1 inh -1.1 and SIAE inh conf -2.4.
Screening O=C(NC1CCCCN(Cc2ccc(Cl)cc2)C1=O)c1cccc([N+](=O)[O-])c1 (stereo not drawn) returned rCAG RNA binder 4.2, SIAE primary 0.2, ABHD4 inh -3.1 and PRMT1 inh 5.8.
`CCCCOCCCNC(=O)C[C@H]1C[C@@]2(C(=O)OC)C(=C[C@H](C(C)(C)C)O[C@@H]2C)N(Cc2ccco2)C1=O` gave rCAG RNA binder -1.5, SIAE primary 1.8, ABHD4 inh -0.3 and PRMT1 inh -2.1.
Screening Cc1nnc(SCC(=O)Nc2ccc(C(N)=O)cc2)n1-c1ccccc1 returned TCR CD3 inh 3.3, rCAG RNA binder -0.2, SIAE primary 2.0, HTRA1 inh -2.3, ABHD4 inh -5.4 and PRMT1 inh 3.2.
For COc1ccccc1Nc1nc(-c2sc(N)nc2C)cs1 the results were TCR CD3 inh -3.8, rCAG RNA binder 17.4, SIAE primary 11.3, HTRA1 inh 14.8, ABHD4 inh 17.1 and PRMT1 inh -0.7.
For COc1ccc(NC(=S)N2CCN(S(=O)(=O)c3ccc(F)cc3)CC2)cc1 the results were TCR CD3 inh 3.8, rCAG RNA binder 1.2, SIAE primary 2.7, HTRA1 inh 1.3, ABHD4 inh -0.6 and PRMT1 inh -1.3.
For CCn1cnc2cc(NCc3cccs3)ccc21 the results were TCR CD3 inh 2.6, rCAG RNA binder -2.3, SIAE primary 20.9*, HTRA1 inh 3.5, ABHD4 inh 3.4, PRMT1 inh 5.4 and SIAE inh conf 1.6.
For CCC(=O)Nc1sc(Cc2ccccc2)c(C)c1C(N)=O the results were TCR CD3 inh 3.4, rCAG RNA binder 2.1, SIAE primary -7.2, HTRA1 inh -4.8, ABHD4 inh -10.2 and PRMT1 inh 11.1.
Screening COc1ccccc1C1CC(c2ccco2)=NN1c1ccccc1 (stereo not drawn) returned TCR CD3 inh 2.1, rCAG RNA binder 7.2, SIAE primary 17.2*, HTRA1 inh 9.6, ABHD4 inh 2.6, PRMT1 inh 1.5 and SIAE inh conf -1.6.
`CCn1c(C)cc(/C=C2\NC(=O)N(CC(=O)Nc3cccc(C)c3)C2=O)c1C` gave TCR CD3 inh -25.1, rCAG RNA binder 24.7, SIAE primary -2.8, HTRA1 inh 2.5, ABHD4 inh -12.5 and PRMT1 inh 1.0.
For O=C(CN1C(=O)S/C(=C/c2cccs2)C1=O)N1CCCC1 the results were TCR CD3 inh 1.5, rCAG RNA binder 2.4, SIAE primary 9.8, HTRA1 inh -0.8, ABHD4 inh -15.4 and PRMT1 inh 7.4.
Screening O=C(Nc1ccccc1)/C(=C\c1ccccc1)NC(=O)c1ccco1 returned TCR CD3 inh -1.0, rCAG RNA binder 2.0, SIAE primary 4.4, ABHD4 inh -0.1 and PRMT1 inh -3.5.
`COc1cc2[nH]c(=S)nc(NCCCOC(C)C)c2cc1OC` gave TCR CD3 inh -1.1, rCAG RNA binder -3.4, SIAE primary 24.0*, HTRA1 inh 2.6, ABHD4 inh 3.2, PRMT1 inh -2.3 and SIAE inh conf -4.2.
For Cc1ncc(CO)c(/C=N/NC(=S)Nc2ccc(C(C)C)cc2)c1O the results were TCR CD3 inh 14.0, rCAG RNA binder 16.1, SIAE primary 17.5*, HTRA1 inh 29.3, ABHD4 inh 10.7, PRMT1 inh 0.9 and SIAE inh conf 14.8.
`NC(=O)c1ccc(NC(=O)CSc2nnc(-c3ccccc3)n2-c2ccccc2)cc1` gave rCAG RNA binder 2.9, SIAE primary 3.5, ABHD4 inh -3.7 and PRMT1 inh -3.6.

Source: PubChem BioAssay (The Scripps Research Institute Molecular Screening Center)
